We go through one compound from ChEMBL document CHEMBL3227917, “Structure-activity relationships of dimeric Catharanthus alkaloids. 2. Experimental antitumor activities of N-substituted deacetylvinblastine amide (vindesine) sulfates” (J Med Chem, 1979).

Data set [1] deals with Mus musculus. Briefly: Toxicity in C3H mouse allografted with mouse Gardner lymphosarcoma assessed as lethality at 0.40 mg/kg, ip administered daily for 8 to 10 days. The following applies: in vivo, 0.4 mg/kg. Set-up: dose 0.4 mg/kg, route intraperitoneal. The class given is organism-based. An outline of the steps:
(§1)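 Tumor-bearing mice given sulfate salts ip daily for 8–10 days; values are the average of one or more tests. Toxic means lethal to ≥5 of 10 animals per group.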

Data set [2] concerns Mus musculus. Nature of the data set: Toxicity in C3H mouse allografted with mouse Gardner lymphosarcoma assessed as lethality at 0.30 mg/kg, ip administered daily for 8 to 10 days. The format is organism-based. Details: dose 0.3 mg/kg, route intraperitoneal. The settings on record: in vivo, 0.3 mg/kg. The gist of the method:
as §1

The subject of data set [3] is Mus musculus. Briefly: Toxicity in C57BL/6 mouse allografted with mouse B16 cells assessed as animal death at 0.60 mg/kg, ip administered on days 1,5 and 9. The format is organism-based. The settings on record: in vivo, 0.6 mg/kg. Set-up: dose 0.6 mg/kg, route intraperitoneal. An outline of the steps:
(§2)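 B16 melanoma cells (10⁶ inoculum) implanted ip in C57BL/6 mice; groups of 10. Sulfate salts unless noted, given ip on days 1, 5 and 9. Single test. Survival prolongation is expressed as percent versus controls, with survivors counted on day 60. Toxic means deaths of ≥5 of 10 animals before the first control death.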

Data set [4] relates to Mus musculus. Nature of the data set: Toxicity in C57BL/6 mouse allografted with mouse B16 cells assessed as animal death at 0.90 mg/kg, ip administered on days 1,5 and 9. Details: dose 0.9 mg/kg, route intraperitoneal. The following applies: in vivo, 0.9 mg/kg. The class given is organism-based. The gist of the method: as §2
Another data set deals with B16. Nature of the data set: Antitumor activity against mouse B16 cells allografted in C57BL/6 mouse assessed as prolongation of host survival at 0.30 mg/kg, ip administered on days 1,5 and 9. The format is functional. The following applies: route intraperitoneal. The gist of the method:
as §2

A short description of data set [5]: Antitumor activity against mouse Gardner lymphosarcoma allografted in C3H mouse assessed as tumor growth inhibition at 0.20 mg/kg, ip administered daily for 8 to 10 days. The format is functional. The settings on record: route intraperitoneal, read-out: TGI. An outline of the steps:
(§3)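 Gardner lymphosarcoma in C3H mice; sulfate salts unless noted, given ip daily for 8–10 days, treatment starting 8 days after tumor implantation. Tumor growth inhibition scored as –, 0–25%; +, 26–50%; ++, 51–75%; +++, 76–100%; T, lethal to ≥5 of 10 animals per group. Average of one or more tests.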

Data set [6] is described as follows: Antitumor activity against mouse Gardner lymphosarcoma allografted in C3H mouse assessed as tumor growth inhibition at 0.10 mg/kg, ip administered daily for 8 to 10 days. The class given is functional. The following applies: route intraperitoneal, read-out: TGI. An outline of the steps:
as §3

Consider `CC[C@]1(O)C[C@H]2CN(CCc3c([nH]c4ccccc34)[C@@](C(=O)OC)(c3cc4c(cc3OC)N(C)[C@H]3[C@@](O)(C(=O)NC5CCSC5=O)[C@H](O)[C@]5(CC)C=CCN6CC[C@]43[C@@H]65)C2)C1.O=S(=O)(O)O` (some centres not stated), for which the Activity entry with Mus musculus [1], with Mus musculus [2], in the data set with Mus musculus [3] and in the data set on Mus musculus [4] was “Toxic” throughout. For the same compound, the survival at 0.3 mg/kg in the data set with B16 amounted to 94%. Besides, in data set [5], the inhibition in vivo at 0.2 mg/kg was found to be 0%. The inhibition in vivo at 0.1 mg/kg in data set [6] is 0%.
